# PLCg1 inh: blocks human PLC-gamma1 enzyme activity | P19174 | inhibition, % at 12.2 µM | purified PLC-gamma1, fluorogenic substrate, fluorescence | actives 0.84% (n = 370,000); in the data active = inhibition above about 9.5%
# ADAM10 inh: inhibitors of human ADAM10. O14672. recombinant ADAM10, EDANS/DABCYL FRET peptide cleavage, 3 h. inhibition, % at 7 µM. actives 0.62% (n = 370,000);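 active = inhibition above a per-campaign cutoff equal to the mean of compounds falling between control-based bounds plus 3 SD, cut at about 20% in these data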
# Tn6 DDE FP: DD(E)-Tn6 binding inhibition, primary FP screen | P02675 | Fibrin DD(E) TRITC-Tn6 fluorescence polarization displacement | inhibition, % at 8.3 µM | actives 0.21% (n = 370,000);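 active = inhibition above a per-campaign cutoff: mean of compounds within control limits plus 3 SD, cut at about 15% in these data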
# PLC-beta3 inh: inhibitors of human phospholipase C beta3; Purified PLC-beta3, fluorogenic substrate, fluorescence; inhibition, % at 12.2 µM; actives 0.18% (n = 370,000); in the data active = inhibition above about 11%
# Target sequence (Q01970 whole entry, looked up): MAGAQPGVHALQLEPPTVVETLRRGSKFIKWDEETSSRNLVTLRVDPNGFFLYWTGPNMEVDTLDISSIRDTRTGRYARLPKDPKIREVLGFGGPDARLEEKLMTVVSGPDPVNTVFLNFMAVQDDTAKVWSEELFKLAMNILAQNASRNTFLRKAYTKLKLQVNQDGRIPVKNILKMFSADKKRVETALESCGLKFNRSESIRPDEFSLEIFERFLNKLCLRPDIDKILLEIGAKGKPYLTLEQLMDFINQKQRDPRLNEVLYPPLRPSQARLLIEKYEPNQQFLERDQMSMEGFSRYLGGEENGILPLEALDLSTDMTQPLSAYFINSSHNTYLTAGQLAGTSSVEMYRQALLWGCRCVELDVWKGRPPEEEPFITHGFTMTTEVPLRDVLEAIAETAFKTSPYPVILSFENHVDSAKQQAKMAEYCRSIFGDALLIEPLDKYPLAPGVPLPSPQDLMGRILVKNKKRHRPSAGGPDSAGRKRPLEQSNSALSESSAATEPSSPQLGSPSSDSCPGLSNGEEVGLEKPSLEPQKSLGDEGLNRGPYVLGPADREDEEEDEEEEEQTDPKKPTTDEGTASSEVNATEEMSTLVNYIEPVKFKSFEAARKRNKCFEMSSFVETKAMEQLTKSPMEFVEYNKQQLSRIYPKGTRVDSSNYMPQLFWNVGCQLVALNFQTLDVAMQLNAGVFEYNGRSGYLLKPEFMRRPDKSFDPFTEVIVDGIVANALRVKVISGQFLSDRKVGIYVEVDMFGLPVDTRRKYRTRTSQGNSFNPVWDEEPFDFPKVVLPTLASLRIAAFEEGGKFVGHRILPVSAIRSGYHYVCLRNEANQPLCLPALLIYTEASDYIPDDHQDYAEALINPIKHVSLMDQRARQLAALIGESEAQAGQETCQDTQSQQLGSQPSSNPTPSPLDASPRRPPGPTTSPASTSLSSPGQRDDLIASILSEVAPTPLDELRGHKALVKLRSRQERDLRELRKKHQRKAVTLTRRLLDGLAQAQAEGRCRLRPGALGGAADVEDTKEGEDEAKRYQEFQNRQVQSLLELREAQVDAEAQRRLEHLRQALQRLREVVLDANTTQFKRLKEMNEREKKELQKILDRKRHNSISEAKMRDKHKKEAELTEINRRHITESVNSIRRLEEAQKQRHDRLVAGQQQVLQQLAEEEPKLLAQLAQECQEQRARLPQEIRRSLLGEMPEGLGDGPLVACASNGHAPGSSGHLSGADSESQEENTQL
# ADAM17 inh: ADAM17 inhibition, QFRET primary screen | P78536 | recombinant ADAM17, EDANS/DABCYL FRET peptide cleavage | actives 0.83% (n = 370,000) | inhibition, % at 6.95 µM;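 active = inhibition above the mean of compounds lying between control limits plus 3 SD, set per campaign, cut at about 8.5% in these data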
# Tn7 DDE FP: disrupts Tn7 cyclic peptide binding to fibrin D-Dimer-E complex; P02675; FP displacement of FITC-Tn7 peptide from fibrin DD(E); 0% = median of compound wells per plate; inhibition, % at 8.3 µM; actives 0.13% (n = 370,000); AID 720508;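 active = inhibition above the mean of compounds falling within the control limits plus 3 SD of them, cut at about 14% in these data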
#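 Test system: human clot-derived fibrin DD(E) complex / Quantity: 2 µM final DD(E) protein / Incubation: 10 min plus 3 h, room temperature / Measured by: fluorescence polarization / Benchmarks: high control of 10 µM Aha-Tn7 peptide / Replicates: singlicate testing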
# ADAM10 ctr: inhibits human ADAM10 in ADAM17 exosite counter-screen; shares compounds with ADAM17 inh; recombinant ADAM10, EDANS/DABCYL FRET peptide cleavage, 3 h; inhibition, % at 6.95 µM; actives 47% (n = 2,900);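 active = mean inhibition over the triplicate runs exceeds the activity threshold set in the earlier primary screen, cut at about 20% in these data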
# ADAM17 confirm: confirmation of inhibitors of human ADAM17; shares compounds with ADAM17 inh; recombinant ADAM17, EDANS/DABCYL QFRET peptide cleavage; inhibition, % at 6.95 µM; actives 65% (n = 2,900); AID 743257;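 active = mean inhibition across replicates above the hit cutoff set in the primary screen, cut at about 8.5% in these data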
# Hits are given with their value; n = inactive; x = no result shown. Sampled rows, rich in hits. Any-hit rate of the full collection: about 2.3%.
SMILES,PLCg1 inh,ADAM10 inh,Tn6 DDE FP,PLC-beta3 inh,ADAM17 inh,Tn7 DDE FP,ADAM10 ctr,ADAM17 confirm
COC(=O)c1cccc(Cn2c(Cl)c(/C=N/Nc3ccccc3C)sc2=O)c1,n,n,n,n,9.5,n,n,12
COc1ccc(S(=O)(=O)N(C)CC(=O)Nc2cccc(C(C)=O)c2)cc1,n,n,n,n,n,n,x,x
CCCOc1ccc(F)cc1-c1cc(C(=O)NCc2cccc(C(F)(F)F)c2)[nH]n1,n,n,n,n,9.7,n,22,15
COc1ccc(OC)c(NC(=O)CSc2nc(O)cc(=O)n2CC(C)C)c1,n,n,n,n,9.3,n,n,n
O=C(COc1ccc(Cl)cc1Cl)NCCCCc1ccccc1,n,n,n,n,18,n,31,13
Cc1ccc(NC(=O)CSCc2ccco2)cc1,n,n,n,n,n,n,x,x
Cc1ccc(S(=O)(=O)N(C)CC(=O)NNC(=O)Cc2cccc(F)c2)cc1,n,n,n,n,n,n,x,x
COc1ccc(NC(=S)N(CCc2c(C)[nH]c3ccc(C)cc23)Cc2cccs2)cc1,n,n,n,n,n,n,x,x
Cc1ccc(-n2c(SCc3cccc(F)c3)nc3sc4c(c3c2=O)CCCC4)cc1,n,n,n,n,n,n,x,x
O=C(CSc1cccc(C(F)(F)F)c1)NC(=O)c1ccccc1,n,n,n,n,8.7,n,n,n
O=C(CSc1nc2cc(Cl)ccc2s1)c1cc2ccccc2o1,n,n,n,n,12,n,n,n
COc1ccc(OC)c(Nc2ccc(Nc3cc(OC)ccc3OC)nn2)c1,n,n,n,n,18,n,n,n
COc1ccc(CNC(=O)C[C@@H]2C[C@H]3c4cc(NC(=O)NC5CCCC5)ccc4O[C@H]3[C@H](CO)O2)cc1,n,n,n,n,9.1,n,n,n
COc1ccc(-c2nc3ccccc3c(=O)n2O)cc1,n,n,n,n,n,n,x,x
O=C(OCc1nc2scc(-c3ccccc3)c2c(=O)[nH]1)c1cc(Cl)ccc1[N+](=O)[O-],n,n,n,n,8.6,n,n,n
CCOc1cc(/C=C2\SC(=S)N(Nc3ccccc3)C2=O)ccc1O,n,n,n,n,9.5,n,31.1,14.3
COC(=O)C1=C(C)N=C2SC(C)C(=O)N2C1c1cccs1 (centres undefined),n,n,n,n,9.6,n,n,n
O=C(CSc1nc2ccccc2s1)Nc1ccc(Cl)c(S(=O)(=O)N2CCOCC2)c1,n,n,n,n,n,n,x,x
CN(c1cccc(NC(=O)CN(c2cccc(Cl)c2)S(=O)(=O)c2ccc(Cl)cc2)c1)S(C)(=O)=O,n,n,n,n,11,n,31,16
COc1cccc(C=NNC(=O)CSc2nc3ccccc3[nH]2)c1O,n,n,n,n,10.2,n,n,n
CCS(=O)(=O)N1CCN(Cc2ccccc2OC)CC1,n,n,n,n,10.2,n,n,n
OC1COC(c2ccccc2)OC1C1OC(c2ccccc2)OCC1O (centres undefined),n,n,n,n,n,n,x,x
CCCN(CC(=O)Nc1ccccc1Br)CC(=O)Nc1ccc(F)c(F)c1F,n,n,n,n,n,n,x,x
COc1ccc(OC)c(NC(=O)COC(=O)c2c3c(nc4ccccc24)CCCC3)c1,n,n,n,n,10.9,n,n,14.3
CCOc1ccccc1NC(=O)CSc1nc(=O)n(Cc2ccccn2)c2c1CCC2,n,n,n,n,n,n,x,x
SMILES,PLCg1 inh,ADAM10 inh,Tn6 DDE FP,PLC-beta3 inh,ADAM17 inh,Tn7 DDE FP,ADAM10 ctr,ADAM17 confirm
O=S1(=O)c2ccc(N3CCN(Cc4ccccc4F)CC3)cc2Oc2ccccc2CN1Cc1cn(Cc2ccccc2C(F)(F)F)nn1,n,n,n,n,n,n,x,x
N/C(=N\OC(=O)CCCc1ccccc1)c1cccc([N+](=O)[O-])c1,n,n,n,n,n,n,x,x
O=C(Nc1ccc(Cl)c(Cl)c1)c1cccc2c1-c1ccccc1C2=O,n,n,n,n,n,n,x,x
O=C1CCC[C@H]2C[C@H](NCc3cccnc3)CC[C@]23CCCN13,n,n,n,n,n,n,x,x
CCn1c(SCC(=O)Nc2ccc(NC(=O)c3ccco3)cc2)nnc1-c1cccs1,n,n,n,n,8.8,n,n,n
COC(=O)N/N=C/c1cc([N+](=O)[O-])cc(Br)c1O,n,n,n,n,11,n,n,n
O=C(NCC1CCN(Cc2ccc(F)cc2)CC1)C1CCCN(c2ncnc3c2nc2n3CCCCC2)C1 (centres undefined),n,n,n,n,n,n,x,x
O=C1Nc2ccccc2C(=O)N2[C@H](c3ccccc3)[C@@H]3C(=O)N(Cc4ccccc4)C(=O)[C@@H]3[C@H]12,n,n,n,n,n,n,x,x
O=C(Nc1ccc(OC(F)(F)F)cc1)Nc1c(-c2ccccc2)nc2ncccn12,n,n,n,n,n,n,x,x
O=c1c(Cc2ccc(Cl)cc2Cl)c(O)ccn1Cc1ccc(Cl)cc1,n,n,n,n,11,n,26,16
COc1ccc(OC)c(S(=O)(=O)N2CCCCC2C(=O)N2CCN(CCO)CC2)c1 (centres undefined),n,n,n,n,n,n,x,x
Cc1ccc(SCc2nc(N)nc(Nc3ccccc3C)n2)cc1C,n,n,n,n,9.2,n,n,n
CCCC[C@H]1C2CC(OC(=O)Nc3ccc4c(c3)OCO4)C(C2)[C@H]2CCCCN21 (some centres undefined),n,n,n,n,n,n,x,x
Cc1ccc(CNC(=O)C(=O)NCCC2CCCCN2S(=O)(=O)c2ccc(C)cc2)cc1 (centres undefined),n,n,n,n,13,n,n,n
O=C1NC(Cc2ccccc2)c2nc3ccc(Cl)cc3c(=O)n2-c2ccc(Cl)cc21 (centres undefined),n,n,n,n,n,n,x,x
COc1ccc(C(=O)Nc2ccc(C)cc2C(=O)c2ccccc2)cc1,n,n,n,n,n,n,x,x
O=C(CSc1nc2cc(Cl)ccc2s1)Nc1cccc(S(=O)(=O)N2CCOCC2)c1,n,n,n,n,11,n,20,10
COc1ccc(CN2CCC(CNC(=O)Nc3ccc(Cl)cc3)CC2)cc1,n,n,n,n,n,n,x,x
CC(C)[C@H]1COCCS(=O)(=O)N1Cc1ccccc1-c1cccc2c1oc1ccccc12,n,n,n,n,11,n,n,n

# Assay outcomes from PubChem.
